Assay results reported in ChEMBL document CHEMBL1135382, “First dual NK(1) antagonists-serotonin reuptake inhibitors: synthesis and SAR of a new class of potential antidepressants” (Bioorg Med Chem Lett, 2002).

Target: T1, Substance-P receptor (Homo sapiens, UniProt P25103)
Experiment: Binding affinity towards human Tachykinin receptor 1 expressed in CHO cells using [3H]-substance P; Less than 50% inhibition at 10e-5 M
Format: cell-based

T1 sequence (P25103 whole entry): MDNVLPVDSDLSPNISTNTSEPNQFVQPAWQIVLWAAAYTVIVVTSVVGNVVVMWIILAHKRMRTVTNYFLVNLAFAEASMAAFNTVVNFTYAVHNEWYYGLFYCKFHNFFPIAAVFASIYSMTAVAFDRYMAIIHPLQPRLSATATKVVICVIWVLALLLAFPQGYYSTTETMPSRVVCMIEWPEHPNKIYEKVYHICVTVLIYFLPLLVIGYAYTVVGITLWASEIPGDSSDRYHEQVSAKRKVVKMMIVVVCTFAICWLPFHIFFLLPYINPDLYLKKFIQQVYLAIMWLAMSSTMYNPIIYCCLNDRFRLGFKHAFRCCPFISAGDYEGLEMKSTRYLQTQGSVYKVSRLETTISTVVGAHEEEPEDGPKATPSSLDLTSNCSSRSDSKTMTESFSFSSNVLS

For `O=C(COc1cc(C(F)(F)F)cc(C(F)(F)F)c1)N(c1cc(Cl)cc(Cl)c1)C1CCNCC1`, which inhibition is on record?
Its inhibition is < 5%.

Which inhibition does the source give for `O=C(COc1cc(F)cc(C(F)(F)F)c1)N(Cc1cccc(Cl)c1)C1CCNCC1` here?
The inhibition was < 5%.

With `O=C(COc1cc(F)cc(C(F)(F)F)c1)N(c1ccc(Cl)c(Cl)c1)C1CCNCC1` as the molecule, how does the inhibition read?
Its inhibition is < 5%.

For `O=C(COc1cc(F)cc(F)c1)N(Cc1cccc(Cl)c1)C1CCNCC1`, which inhibition is on record?
The inhibition was < 5%.

Target: T1, Substance-P receptor
Experiment: Binding affinity at human Tachykinin receptor 1 expressed in CHO cells by [3H]-substance P displacement.
Format: cell-based
In short: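 Membranes (10–20 μg protein) from CHO cells expressing human NK1 receptor were incubated 60 min at 25 °C in 50 mM Tris–HCl pH 7.4 with 2 mM MgCl2, 100 μg/mL bacitracin and 0.25 nM [3H]substance P.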

With `O=C(CCc1cc(C(F)(F)F)cc(C(F)(F)F)c1)N(Cc1ccccc1Cl)C1CCNCC1` as the molecule, how does the IC50 read?
The IC50 was 100 nM.

With `Fc1ccc(N(CCCc2cc(C(F)(F)F)cc(C(F)(F)F)c2)C2CCNCC2)cc1` as the molecule, how does the IC50 read?
The IC50 was 50.1 nM.

With `O=C(COc1cc(C(F)(F)F)cc(C(F)(F)F)c1)N(c1ccc(Cl)c(Cl)c1)C1CCNCC1` as the molecule, how does the IC50 read?
Its IC50 is 31.6 nM.

Which IC50 does the source give for `O=C(CCc1cc(C(F)(F)F)cc(C(F)(F)F)c1)N(c1ccc(F)cc1)C1CCNCC1` here?
Its IC50 is 200 nM.

Which IC50 does the source give for `Cc1cc(C)cc(OCC(=O)N(Cc2cccc(Cl)c2)C2CCNCC2)c1` here?
Its IC50 is 100 nM.

For `O=C(COc1cc(C(F)(F)F)cc(C(F)(F)F)c1)N(Cc1ccccc1Cl)C1CCNCC1`, which IC50 is on record?
Its IC50 is 126 nM.

For `O=C(COc1cc(C(F)(F)F)cc(C(F)(F)F)c1)N(c1cccc(Cl)c1)C1CCNCC1`, which IC50 is on record?
The IC50 was 200 nM.

With `Fc1ccc(CN(CCCc2cc(C(F)(F)F)cc(C(F)(F)F)c2)C2CCNCC2)cc1` as the molecule, how does the IC50 read?
Its IC50 is 126 nM.

With `O=C(COc1cc(C(F)(F)F)cc(C(F)(F)F)c1)N(c1ccc(F)cc1)C1CCNCC1` as the molecule, how does the IC50 read?
The IC50 was 316 nM.

Which IC50 does the source give for `Cc1cccc(CN(C(=O)CCc2cc(C(F)(F)F)cc(C(F)(F)F)c2)C2CCNCC2)c1` here?
The IC50 was 25.1 nM.

Which IC50 does the source give for `O=C(COc1cc(C(F)(F)F)cc(C(F)(F)F)c1)N(Cc1cccc(Cl)c1)C1CCNCC1` here?
The IC50 was 25.1 nM.

For `Cc1cccc(CN(C(=O)COc2cc(C(F)(F)F)cc(C(F)(F)F)c2)C2CCNCC2)c1`, which IC50 is on record?
Its IC50 is 79.4 nM.

With `O=C(COc1cc(Cl)cc(Cl)c1)N(Cc1cccc(Cl)c1)C1CCNCC1` as the molecule, how does the IC50 read?
Its IC50 is 126 nM.

With `O=C(CCc1cc(C(F)(F)F)cc(C(F)(F)F)c1)N(Cc1ccc(F)cc1)C1CCNCC1` as the molecule, how does the IC50 read?
Its IC50 is 31.6 nM.

Target: Sodium-dependent serotonin transporter (Rattus norvegicus, UniProt P31652)
Sequence (P31652 whole entry): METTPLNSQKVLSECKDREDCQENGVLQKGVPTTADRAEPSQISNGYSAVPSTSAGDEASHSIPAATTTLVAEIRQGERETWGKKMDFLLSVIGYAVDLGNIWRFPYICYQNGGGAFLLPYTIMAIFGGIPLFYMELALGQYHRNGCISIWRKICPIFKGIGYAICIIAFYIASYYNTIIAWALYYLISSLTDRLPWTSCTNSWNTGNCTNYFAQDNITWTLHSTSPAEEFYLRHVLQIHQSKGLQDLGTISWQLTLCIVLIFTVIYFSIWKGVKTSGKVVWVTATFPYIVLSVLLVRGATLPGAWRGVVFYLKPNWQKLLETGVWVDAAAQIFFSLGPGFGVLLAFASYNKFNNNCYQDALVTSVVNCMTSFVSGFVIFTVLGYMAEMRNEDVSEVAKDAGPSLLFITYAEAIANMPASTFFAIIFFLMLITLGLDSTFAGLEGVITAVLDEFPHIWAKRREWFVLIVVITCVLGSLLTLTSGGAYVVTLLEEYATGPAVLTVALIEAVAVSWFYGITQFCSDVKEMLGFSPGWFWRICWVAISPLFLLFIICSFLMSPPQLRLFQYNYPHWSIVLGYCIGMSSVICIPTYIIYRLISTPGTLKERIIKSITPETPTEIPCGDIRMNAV
Experiment: Binding affinity at serotonin transporter from rat cerebral cortex by [3H]-paroxetine displacement.
Format: tissue-based
In short: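 Rat cerebral cortex membranes (100–200 μg protein) were incubated 120 min at 25 °C in 50 mM Tris–HCl pH 7.4 with 2 mM MgCl2 and 0.05 nM radioligand. Nonspecific binding was defined with 5 μM imipramine.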

For `O=C(CCc1cc(C(F)(F)F)cc(C(F)(F)F)c1)N(Cc1ccccc1Cl)C1CCNCC1`, which IC50 is on record?
The IC50 was 200 nM.

With `Fc1ccc(N(CCCc2cc(C(F)(F)F)cc(C(F)(F)F)c2)C2CCNCC2)cc1` as the molecule, how does the IC50 read?
The IC50 was 39.8 nM.

For `O=C(COc1cc(C(F)(F)F)cc(C(F)(F)F)c1)N(c1ccc(Cl)c(Cl)c1)C1CCNCC1`, which IC50 is on record?
Its IC50 is 158 nM.

With `O=C(COc1cc(C(F)(F)F)cc(C(F)(F)F)c1)N(c1cc(Cl)cc(Cl)c1)C1CCNCC1` as the molecule, how does the IC50 read?
Its IC50 is 158 nM.

With `O=C(CCc1cc(C(F)(F)F)cc(C(F)(F)F)c1)N(c1ccc(F)cc1)C1CCNCC1` as the molecule, how does the IC50 read?
The IC50 was 251 nM.

Which IC50 does the source give for `O=C(COc1cc(F)cc(C(F)(F)F)c1)N(Cc1cccc(Cl)c1)C1CCNCC1` here?
Its IC50 is 100 nM.

Which IC50 does the source give for `Cc1cc(C)cc(OCC(=O)N(Cc2cccc(Cl)c2)C2CCNCC2)c1` here?
Its IC50 is 25.1 nM.

Which IC50 does the source give for `O=C(COc1cc(C(F)(F)F)cc(C(F)(F)F)c1)N(Cc1ccccc1Cl)C1CCNCC1` here?
Its IC50 is 158 nM.

For `O=C(COc1cc(C(F)(F)F)cc(C(F)(F)F)c1)N(c1cccc(Cl)c1)C1CCNCC1`, which IC50 is on record?
The IC50 was 158 nM.

With `Fc1ccc(CN(CCCc2cc(C(F)(F)F)cc(C(F)(F)F)c2)C2CCNCC2)cc1` as the molecule, how does the IC50 read?
The IC50 was 25.1 nM.

Which IC50 does the source give for `O=C(COc1cc(C(F)(F)F)cc(C(F)(F)F)c1)N(c1ccc(F)cc1)C1CCNCC1` here?
Its IC50 is 631 nM.

With `Cc1cccc(CN(C(=O)CCc2cc(C(F)(F)F)cc(C(F)(F)F)c2)C2CCNCC2)c1` as the molecule, how does the IC50 read?
The IC50 was 200 nM.

With `O=C(COc1cc(F)cc(C(F)(F)F)c1)N(c1ccc(Cl)c(Cl)c1)C1CCNCC1` as the molecule, how does the IC50 read?
Its IC50 is 39.8 nM.

With `O=C(COc1cc(C(F)(F)F)cc(C(F)(F)F)c1)N(Cc1cccc(Cl)c1)C1CCNCC1` as the molecule, how does the IC50 read?
The IC50 was 158 nM.

For `O=C(COc1cc(F)cc(F)c1)N(Cc1cccc(Cl)c1)C1CCNCC1`, which IC50 is on record?
Its IC50 is 20 nM.

For `Cc1cccc(CN(C(=O)COc2cc(C(F)(F)F)cc(C(F)(F)F)c2)C2CCNCC2)c1`, which IC50 is on record?
The IC50 was 251 nM.

Which IC50 does the source give for `O=C(COc1cc(Cl)cc(Cl)c1)N(Cc1cccc(Cl)c1)C1CCNCC1` here?
Its IC50 is 50.1 nM.

With `O=C(CCc1cc(C(F)(F)F)cc(C(F)(F)F)c1)N(Cc1ccc(F)cc1)C1CCNCC1` as the molecule, how does the IC50 read?
Its IC50 is 316 nM.

Tested on: not listed separately
Experiment: Lipophilicity
Format: physicochemical

Which “Log K' IAM” value does the source give for `O=C(CCc1cc(C(F)(F)F)cc(C(F)(F)F)c1)N(Cc1ccccc1Cl)C1CCNCC1` here?
Its value is 3.2.

Which “Log K' IAM” value does the source give for `Fc1ccc(N(CCCc2cc(C(F)(F)F)cc(C(F)(F)F)c2)C2CCNCC2)cc1` here?
Its value is 3.9.

For `O=C(COc1cc(C(F)(F)F)cc(C(F)(F)F)c1)N(c1ccc(Cl)c(Cl)c1)C1CCNCC1`, which “Log K' IAM” value is on record?
Its value is 3.4.

Which “Log K' IAM” value does the source give for `O=C(COc1cc(C(F)(F)F)cc(C(F)(F)F)c1)N(c1cc(Cl)cc(Cl)c1)C1CCNCC1` here?
Its value is 3.4.

Which “Log K' IAM” value does the source give for `O=C(CCc1cc(C(F)(F)F)cc(C(F)(F)F)c1)N(c1ccc(F)cc1)C1CCNCC1` here?
Its value is 2.9.

For `O=C(COc1cc(F)cc(C(F)(F)F)c1)N(Cc1cccc(Cl)c1)C1CCNCC1`, which “Log K' IAM” value is on record?
Its value is 2.9.

With `Cc1cc(C)cc(OCC(=O)N(Cc2cccc(Cl)c2)C2CCNCC2)c1` as the molecule, how does the “Log K' IAM” value read?
Its value is 2.6.

With `O=C(COc1cc(C(F)(F)F)cc(C(F)(F)F)c1)N(Cc1ccccc1Cl)C1CCNCC1` as the molecule, how does the “Log K' IAM” value read?
The value was 3.2.

With `O=C(COc1cc(C(F)(F)F)cc(C(F)(F)F)c1)N(c1cccc(Cl)c1)C1CCNCC1` as the molecule, how does the “Log K' IAM” value read?
Its value is 3.

Which “Log K' IAM” value does the source give for `Fc1ccc(CN(CCCc2cc(C(F)(F)F)cc(C(F)(F)F)c2)C2CCNCC2)cc1` here?
The value was 3.8.

Which “Log K' IAM” value does the source give for `O=C(COc1cc(C(F)(F)F)cc(C(F)(F)F)c1)N(c1ccc(F)cc1)C1CCNCC1` here?
The value was 2.5.

With `Cc1cccc(CN(C(=O)CCc2cc(C(F)(F)F)cc(C(F)(F)F)c2)C2CCNCC2)c1` as the molecule, how does the “Log K' IAM” value read?
The value was 3.2.

Which “Log K' IAM” value does the source give for `O=C(COc1cc(F)cc(C(F)(F)F)c1)N(c1ccc(Cl)c(Cl)c1)C1CCNCC1` here?
The value was 3.

For `O=C(COc1cc(C(F)(F)F)cc(C(F)(F)F)c1)N(Cc1cccc(Cl)c1)C1CCNCC1`, which “Log K' IAM” value is on record?
The value was 3.4.

With `O=C(COc1cc(F)cc(F)c1)N(Cc1cccc(Cl)c1)C1CCNCC1` as the molecule, how does the “Log K' IAM” value read?
The value was 2.4.

With `Cc1cccc(CN(C(=O)COc2cc(C(F)(F)F)cc(C(F)(F)F)c2)C2CCNCC2)c1` as the molecule, how does the “Log K' IAM” value read?
Its value is 3.3.

For `O=C(COc1cc(Cl)cc(Cl)c1)N(Cc1cccc(Cl)c1)C1CCNCC1`, which “Log K' IAM” value is on record?
Its value is 3.1.

For `O=C(CCc1cc(C(F)(F)F)cc(C(F)(F)F)c1)N(Cc1ccc(F)cc1)C1CCNCC1`, which “Log K' IAM” value is on record?
Its value is 2.9.
